# Experimental data taken from PMC4324418 (ACS Chemical Neuroscience, 2014).
# Counter-ions that a name gives are not always drawn. Marks after values point to notes of the source that are not given here.
# Columns and labels:
# [1] = target: T1, rat M4 receptor (Rattus norvegicus, UniProt P08485); type: cell-based
# T1 sequence (P08485 1-478): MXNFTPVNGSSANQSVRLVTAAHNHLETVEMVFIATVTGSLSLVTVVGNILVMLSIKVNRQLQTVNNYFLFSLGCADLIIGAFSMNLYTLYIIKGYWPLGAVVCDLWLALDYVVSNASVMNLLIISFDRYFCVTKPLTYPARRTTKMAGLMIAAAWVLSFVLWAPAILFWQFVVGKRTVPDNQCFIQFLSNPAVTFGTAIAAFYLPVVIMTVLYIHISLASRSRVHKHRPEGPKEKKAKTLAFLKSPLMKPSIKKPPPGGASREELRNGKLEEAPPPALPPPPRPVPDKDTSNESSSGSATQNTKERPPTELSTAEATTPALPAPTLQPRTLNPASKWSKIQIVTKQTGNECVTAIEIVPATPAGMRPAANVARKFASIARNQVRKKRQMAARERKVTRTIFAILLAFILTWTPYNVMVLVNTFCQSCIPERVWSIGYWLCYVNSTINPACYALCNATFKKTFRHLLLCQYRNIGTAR
# [2] = system: M4 KO mice; assay: MK-801-induced hyperlocomotion in M4 KO mice; type: in vivo, mouse; settings: IP, lowest significant dose
# Outline: (§1)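 Wild-type and M4 KO mice were habituated 90 min in a photobeam open field. They then received vehicle (10% Tween 80 IP), followed 30 min later by saline or MK-801 IP, and activity was recorded for 120 min. Distance traveled was binned per 5 min. Totals covered t = 120 to 240 min and were analyzed by ANOVA with Bonferroni post hoc tests.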
# [3] = system: M4 KO mice; assay: Touchscreen pairwise visual discrimination task, M4 KO mice; type: in vivo, mouse; settings: M4 KO
# Outline: (§2)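 Mice aged 8–11 weeks were held at ~85% free-feeding weight, with water freely available. They were trained on touchscreen nosepoke discrimination (60 trials or 60 min) to ≥85% accuracy on 3 consecutive days. Next day: vehicle (10% Tween 80 IP) or test compound (3–30 mg/kg IP) 60 min pre-test, then saline or MK-801 (0.1–0.3 mg/kg IP) 30 min later. Mice were retested drug-free 24 h later. Analysis: ANOVA with Bonferroni tests.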
# [4] = system: wild-type mice; assay: Contextual fear conditioning, four-shock, MK-801-induced deficit; type: in vivo, mouse; settings: MK-801 0.1–0.3 mg/kg prior to the four-shock conditioning trial
# Outline: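 Subjects were wild-type and M4 KO mice, 8–11 weeks old, handled for 3 days and saline-injected 1 day before conditioning. Vehicle (10% Tween 80 in water, IP) or test compound (3–10 mg/kg IP) was given 30 min before saline or MK-801 (0.1–0.3 mg/kg IP). Mice entered the chamber 30 min later for a four-shock conditioning trial. Percent freezing was scored 24 h later, drug-free.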
# [5] = system: wild-type mice; assay: Touchscreen pairwise visual discrimination task, wild-type mice; type: in vivo, mouse
# Outline: as §2
# [6] = system: wild-type mice; assay: MK-801-induced hyperlocomotion in wild-type mice; type: in vivo, mouse; settings: IP
# Outline: as §1
# [7] = system: wild-type mice; assay: Modified Irwin neurological test battery; type: in vivo, mouse; settings: 1 mg/kg
# [8] = potentiation of an EC20 concentration of ACh, CHO cells
smiles,measurement,setting,value
COc1nc2sc(C(=O)NC3CC3)c(N)c2c(C)c1Cl [LY2033298],%AChmax,[1]; maximum response as % of the Emax of ACh,67%
same,EC50,[1]; [8],646 nM
same,pEC50,[1]; [8],6.19 ± 0.03
"C[C@]12N[C@H](Cc3ccccc31)c1ccccc12 [MK-801, (5S,10R)-(+)-5-methyl-10,11-dihydro-5H-dibenzo[a,d]cyclohepten-5,10-imine maleate, reference compound]",dose with significant effect on locomotor activity,[2],0.18 mg/kg
same,response accuracy on the test day,[3]; MK-801 alone (vehicle 91%),73%
same,correct reward collection latency,[3]; vehicle + MK-801 0.30 mg/kg IP,1.54 ± 0.15 s
same,correct touch latency,[3]; vehicle + MK-801 0.30 mg/kg IP,8.76 ± 2.19 s
same,time to complete 60 trials,[3]; vehicle + MK-801 0.30 mg/kg IP,1264 ± 280.5 ^f s
same,acquisition of contextual fear conditioning (percent freezing),[4],dose-dependently impaired
same,response accuracy on the test day,[5]; 0.3 mg/kg MK-801 (vehicle group 92%),63%
same,correct reward collection latency,[5]; vehicle + MK-801 0.10 mg/kg IP,1.32 ± 0.15 s
same,correct touch latency,[5]; vehicle + MK-801 0.10 mg/kg IP,2.95 ± 0.57 s
same,time to complete 60 trials,[5]; vehicle + MK-801 0.10 mg/kg IP,1004 ± 124.3 s
same,correct reward collection latency,[5]; vehicle + MK-801 0.30 mg/kg IP,5.58 ± 2.58 s
same,correct touch latency,[5]; vehicle + MK-801 0.30 mg/kg IP,8.65 ± 1.99 s
same,time to complete 60 trials,[5]; vehicle + MK-801 0.30 mg/kg IP,1118 ± 139.2 s
same,dose with significant effect on locomotor activity,[6],3 mg/kg
"O=C1CCCN1CC#CCN1CCCC1 [oxotremorine, oxotremorine sesquifumarate, reference compound]",autonomic function and somatomotor deficits,[7],induced time-dependent changes in autonomic function
